Data on 72 molecules can be found in ChEMBL document CHEMBL4513216, “Probing the Open Global Health Chemical Diversity Library for Multistage-Active Starting Points for Next-Generation Antimalarials” (ACS Infect Dis, 2020).

A short description of this data set: Toxicity liver stage against HepG2, at 10uM. Type of data set: cell-based. Further details: test concentration 10 uM, cell line HepG2-A16-CD81EGFP. Conditions: human, HepG2-A16-CD81EGFP cells; read-out: INHIBITION
In short, it runs like this:
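Uninfected HepG2-A16-CD81EGFP cells, 3 × 10^3 per well, 1536-well, plated on prespotted compound at 10 μM final, parasite-free screening media added to match infected plates; puromycin 10 μM positive, DMSO 0.5% negative; run in parallel with 48 h PbLuc assay at 37 °C, 5% CO2; viability by CellTiter-Glo luminescence, normalized to controls.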
In the case of `Cc1ncncc1C(=O)N1CCCC(c2[nH]ncc2S(C)(=O)=O)C1` (configuration not stated), the cytotoxicity at 10 µM is -4.41%.

For the molecule `CNc1nc2c(s1)C(c1cccc(F)c1F)CC(=O)N2` (configuration not stated), the cytotoxicity at 10 µM is -2.15%.

On to `N#CC1(C(=O)NCC2CCC3(CCNCC3)O2)CC1` (configuration not stated), for which the cytotoxicity at 10 µM is -5.22%.

As to `CC(=O)N1CCC2(CC1)COCCN2Cc1ccc(F)cc1`, the cytotoxicity at 10 µM amounted to 5.69%.

Consider `O=C(NCCNc1cc(N2CCCC2)ncn1)c1cnccn1`, for which the cytotoxicity at 10 µM is -46.3%.

With `CC(C)c1nsc(N2CCS(=O)(=O)CC2)n1`, the cytotoxicity at 10 µM is -2.41%.

For `Cc1ccoc1C(=O)N1Cc2c(CN3CCCCC3)nn(C)c2C1`, the cytotoxicity at 10 µM was -1.16%.

Consider `CCn1cc(S(=O)(=O)Nc2ccc3[nH]c(C4CCC4)nc3c2)cn1`, for which the cytotoxicity at 10 µM was found to be 1.45%.

On to `CC(C)N1CCC(c2cccc(C(=O)N(C)C)n2)CC1`, for which the cytotoxicity at 10 µM is 9.23%.

In the case of `CCc1n[nH]c(C2CN(CCCOc3cccc(C)c3)CCO2)n1` (configuration not stated), the cytotoxicity at 10 µM is -15%.

Take `COC[C@@]12CC[C@@H](N3CCOCC3)C[C@H]1CCN(c1ncccn1)C2`: the cytotoxicity at 10 µM is -11.9%.

Consider `CCc1nc(CC(=O)N2CCC(C(=O)N3CCCCC3)CC2)cs1`, for which the cytotoxicity at 10 µM came out at 4.92%.

With `Cc1c(C)n2c(SCC(=O)N3CCC(C)CC3)nnc2[nH]c1=O`, the cytotoxicity at 10 µM turned out to be 0.351%.

With `Cc1ccc(N(CC(=O)N2CCCCC2)C(=O)C2CCCO2)cc1` (configuration not stated), the cytotoxicity at 10 µM worked out at 13.9%.

In the case of `CSCc1noc(CNC(=O)C2CCN(C(C)C)CC2)n1`, the cytotoxicity at 10 µM is -2.86%.

Regarding `Cc1noc(-c2ccc(N3CCC(C(=O)N4CCCC4)CC3)nc2)n1`, the cytotoxicity at 10 µM amounted to 6.5%.

For the molecule `NC(=O)Nc1cccc(CNC(=O)CCCc2ccccc2)c1`, the cytotoxicity at 10 µM was -10.1%.

As for `Cc1cccc(OCCNC(=O)CN2CCc3cncnc3C2)c1`, the cytotoxicity at 10 µM was -6.65%.

Regarding `COCCC1COC2(CCN(C(=O)c3cccn3C)CC2)C1` (configuration not stated), the cytotoxicity at 10 µM is -80.7%.

`C[C@@H]1C[C@@H]2CCN(Cc3ccncc3)C[C@H]2O1`: the cytotoxicity at 10 µM is -72.9%.

For `CN([C@@H]1CC[C@@H](N2CCOCC2)[C@@H]1O)S(=O)(=O)c1ccccc1`, the cytotoxicity at 10 µM is 2.77%.

`COCCNC(=O)[C@H]1CC[C@@H]2[C@@H](CCN2c2ncc(F)cn2)O1`: the cytotoxicity at 10 µM was -2.25%.

`CCn1nc(C)c2nc(C)nc(NCCCn3cccn3)c21`: the cytotoxicity at 10 µM stood at 2.38%.

For the molecule `COc1ccccc1CC(=O)NS(=O)(=O)c1ccc(NC(C)=O)cc1`, the cytotoxicity at 10 µM is -2.18%.

In the case of `Cc1ccc(NC(C)C(=O)NCc2cccs2)cc1Cl` (configuration not stated), the cytotoxicity at 10 µM was -2.27%.

Regarding `c1ccc(-n2ccc(CN3CCCC3Cn3cncn3)n2)cc1` (configuration not stated), the cytotoxicity at 10 µM stood at 0.665%.

Regarding `CN(C)c1cc(CNC(=O)Nc2cccnc2N2CCCC2)ccn1`, the cytotoxicity at 10 µM was -20.5%.

With `c1cnc(NC[C@H]2OC[C@@H]3CCN(Cc4nccs4)C[C@@H]32)nc1`, the cytotoxicity at 10 µM was -3.38%.

For the molecule `CCc1[nH]c2c(CNc3cncc(C(=O)N(C)C)n3)cc(F)cc2c1C`, the cytotoxicity at 10 µM was 3.86%.

In the case of `CCCc1cc(C(=O)N2CCCC(n3ccnc3C)C2)[nH]n1` (configuration not stated), the cytotoxicity at 10 µM was -15.6%.

Consider `CC(C)OCCN1CCC(N2CCN(C)C2=O)CC1`, for which the cytotoxicity at 10 µM is -11.4%.

Consider `O=C(c1ccc(NC2CC2)nc1)N1CCC(Nc2cccnn2)CC1`, for which the cytotoxicity at 10 µM is -12.6%.

As to `CCc1cc(NC2CCC(O)CC2)n2nc(C)c(C)c2n1` (configuration not stated), the cytotoxicity at 10 µM was -6.86%.

For `COc1ccc(CCN(C)CCS(=O)(=O)c2ccc(Cl)cc2)cc1OC`, the cytotoxicity at 10 µM worked out at 35.4%.

On to `Cn1nnnc1SC1CCCN(c2ccccc2Cl)C1=O` (configuration not stated), for which the cytotoxicity at 10 µM came to 3.71%.

As for `OCCc1ccccc1-n1ccnc1-c1cn(C2CCNCC2)nn1`, the cytotoxicity at 10 µM worked out at 2.39%.

In the case of `Cc1nc(CN2C[C@@H]3CN(C(=O)C4(C#N)CC4)C[C@@H]3C2=O)cs1`, the cytotoxicity at 10 µM is -70.7%.

On to `CCOc1ncccc1CNC(=O)Nc1ccc(N(C)C)nc1`, for which the cytotoxicity at 10 µM is -11.8%.

On to `CC1(C)CC(N(Cc2ccccc2)Cc2ncc[nH]2)CC(C)(C)N1`, for which the cytotoxicity at 10 µM was 0.385%.

For the molecule `CC(C)c1nsc(N2CCn3c(nnc3C(F)(F)F)C2)n1`, the cytotoxicity at 10 µM is 5.83%.

On to `COc1ccc(C2Nc3ccccc3N=C3CNC(=O)C32)cc1OC` (configuration not stated), for which the cytotoxicity at 10 µM turned out to be 5.56%.

With `O=C1NC2(Cc3ccccc31)CN(CC1CCNC1)C2` (configuration not stated), the cytotoxicity at 10 µM turned out to be 9.76%.

For `CN1CCCC2(CC1)CCN(C(=O)CCc1ccccc1F)CC2`, the cytotoxicity at 10 µM was -5.95%.

As to `Cc1noc(-c2ccc(N3CCN(Cc4ncccc4C)CC3)nc2)n1`, the cytotoxicity at 10 µM was -3.35%.

Regarding `O=C1CN(C(=O)c2cccc(OCc3cscn3)c2)CCN1`, the cytotoxicity at 10 µM turned out to be 1.9%.

In the case of `COc1ccccc1C1(CNC(=O)NCc2noc(C)n2)CC1`, the cytotoxicity at 10 µM was -0.343%.

With `COCCC(=O)N1CCC2(COCc3cnc(-c4ccccc4)nc32)C1` (configuration not stated), the cytotoxicity at 10 µM is 3.6%.

Take `Cc1ccc(C2(CN(C)Cc3sccc3C)CCNCC2)nc1`: the cytotoxicity at 10 µM amounted to 8.15%.

Turning to `CC(C)c1ncncc1C(=O)N1CCCN(Cc2cccs2)CC1`, the cytotoxicity at 10 µM is -7.42%.

`CC(=O)N1CCCc2cc(NC(=O)NCCc3cnn(C)c3)ccc21`: the cytotoxicity at 10 µM was -5.42%.

In the case of `Oc1nc(N2CCOCC2)nc2nccc(-c3ccccn3)c12`, the cytotoxicity at 10 µM is 7.52%.

As for `CCCn1nccc1NC(=O)CN1CCCC1Cn1cc(C)cn1` (configuration not stated), the cytotoxicity at 10 µM was -8.09%.

As to `COc1cc(N2CCc3ncnc(-c4ccoc4)c3CC2)ncn1`, the cytotoxicity at 10 µM turned out to be 14.9%.

Turning to `OCC(CO)Nc1ccc2ccc(Cl)c(Cl)c2n1`, the cytotoxicity at 10 µM was -8.82%.

Turning to `COCC(=O)N1CCCC(C(=O)N(C)CCn2ccnc2C)C1` (configuration not stated), the cytotoxicity at 10 µM amounted to 0.707%.

On to `CSCCCNc1nccc(-c2cc(C(=O)O)ccn2)n1`, for which the cytotoxicity at 10 µM turned out to be 3.49%.

With `CN(C)C(=O)N1CCc2c(COCC3CC3)cncc2C1`, the cytotoxicity at 10 µM is -68.2%.

For `Cc1nncn1CCNC(=O)C(C)(C)c1cccc(Cl)c1`, the cytotoxicity at 10 µM was 8.55%.

Turning to `CCc1ccc2nc(C)cc(C(=O)NC3CCNC3=O)c2c1` (configuration not stated), the cytotoxicity at 10 µM was -4.65%.

As to `Cc1nc2ccccc2n1Cc1cc(C(=O)NC2CCOC2)no1` (configuration not stated), the cytotoxicity at 10 µM was 4.45%.

As to `Cc1nc(CN2CCOC3(CCCC3)C2)no1`, the cytotoxicity at 10 µM is -6.65%.

As to `COc1ccccc1C1SCC(=O)Nc2c1c(=O)[nH]n2C1CCOCC1` (configuration not stated), the cytotoxicity at 10 µM was -5.43%.

For `NC(=O)CN1CCCCC1c1ccc(-n2ccnc2)nc1` (configuration not stated), the cytotoxicity at 10 µM was 1.6%.

Regarding `CC(NS(C)(=O)=O)C(=O)N(C)Cc1csc(-c2cccs2)n1` (configuration not stated), the cytotoxicity at 10 µM is -0.525%.

In the case of `CC(C)N1CC2(CCCN(Cc3noc(C4CCCC4)n3)C2)CCC1=O` (configuration not stated), the cytotoxicity at 10 µM was 0.00194%.

Take `Cc1oc(-c2cccs2)nc1C(=O)N(C)C1(C#N)CCC1`: the cytotoxicity at 10 µM came to 5.09%.

For `CC[C@H]1CN(S(C)(=O)=O)CC[C@H]1CC(=O)NCCSC`, the cytotoxicity at 10 µM came out at 3.45%.

`Cc1[nH]ncc1CCCNC(=O)Nc1ccc(F)cc1`: the cytotoxicity at 10 µM was determined as 3.91%.

Turning to `Cc1cccc2c1ccn2CC(=O)NC[C@@H]1CCCN2CCCC[C@H]12`, the cytotoxicity at 10 µM is 3.14%.

On to `C=Cn1ncc(CN2CCc3nc(-c4ccncc4)nc(O)c3C2)c1C`, for which the cytotoxicity at 10 µM is -4.45%.

For the molecule `CC(C)Oc1ncnc2c1CCN(C(=O)c1cccn1C)CC2`, the cytotoxicity at 10 µM worked out at 6.95%.

`CC(=O)NCCNC(=O)CN1CCCCC1Cn1cncn1` (configuration not stated): the cytotoxicity at 10 µM was 2.7%.
